We go through one compound from ChEMBL document CHEMBL4334552, “Discovery of BMS-986260, a Potent, Selective, and Orally Bioavailable TGFβR1 Inhibitor as an Immuno-oncology Agent” (ACS Med Chem Lett, 2020).

Each structure is given as a SMILES string. The source made the active and inactive calls. The calls are words filed in the database; no cut-off is given here.

Data set [1] can be described thus: Protein binding in human serum assessed as unbound fraction. Type of data set: ADME, cell-free.
Data set [2] is described as follows: Protein binding in mouse serum assessed as unbound fraction. The format is ADME, cell-free.
The nature of data set [3]: Half life in rat liver microsomes in presence of NADPH. Type of data set: ADME, Microsome. A general note: Liver microsomes are vesicles of endoplasmic reticulum, rich in cytochrome P450 enzymes.
Data set [4] in a line: Half life in human liver microsomes in presence of UGT/UDPGA. The format is ADME, Microsome.
Data set [5] can be described thus: Half life in human hepatocytes. Type of data set: ADME, cell-based, Hepatocyte.
A short description of data set [6]: Cmax in Sprague Dawley rat at 10 mg/kg, po. The format is ADME, organism-based. Further details: dose 10 mg/kg, route oral. Conditions: in vivo. The gist of the method:
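Male Sprague–Dawley rats, n = 3, given 5 mg/kg iv or 10 mg/kg po as a PEG400 solution.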

Data set [7] is described as follows: Total AUC in Sprague Dawley rat at 5 mg/kg, iv. Type of data set: ADME, organism-based. Also on record: dose 5 mg/kg, route intravenous, time AUCmax. Conditions: in vivo. The gist of the method: (§1)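 Male Sprague–Dawley rats (n = 3) received a PEG400 solution iv at 5 mg/kg and po at 10 mg/kg.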
Data set [8] is described as follows: Total AUC in Sprague Dawley rat at 10 mg/kg, po. Also on record: dose 10 mg/kg, route oral, time AUCmax. Conditions: in vivo. Type of data set: ADME, organism-based. The gist of the method: as §1
A short description of data set [9]: MRT in Sprague Dawley rat at 5 mg/kg, iv. Type of data set: ADME, organism-based. The conditions noted are these: in vivo. The gist of the method: as §1
Data set [10] can be described thus: Total AUC in Beagle dog at 1 mg/kg, iv. The format is ADME, organism-based, Canis lupus familiaris. Further details: dose 1 mg/kg, time AUCmax, route intravenous. Conditions: in vivo. The gist of the method: (§2)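 Male Beagle dogs (n = 2) were pretreated with pentagastrin and dosed iv at 1 mg/kg and po at 5 mg/kg. The oral vehicle was 5% ethanol, 45% PEG400 and 50% 25 mM acetate buffer pH 4.0. The iv vehicle was 5:45:50 EtOH/PEG400/saline at 1 mL/kg.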

A short description of data set [11]: Total AUC in Beagle dog at 5 mg/kg, po. The format is ADME, organism-based, Canis lupus familiaris. Also on record: dose 5 mg/kg, route oral, time AUCmax. Conditions: in vivo. In outline:
as §2

The nature of data set [12]: Half life in Beagle dog at 1 mg/kg, iv. Type of data set: ADME, organism-based, Canis lupus familiaris. Conditions: in vivo. The gist of the method: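 Male Beagle dogs (n = 2) pretreated with pentagastrin were given 1 mg/kg iv in 5:45:50 EtOH/PEG400/saline at 1 mL/kg. A 5 mg/kg oral arm used 5% ethanol, 45% PEG400, 50% 25 mM acetate buffer pH 4.0. Half-life was from the iv arm.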

A short description of data set [13]: MRT in Beagle dog at 1 mg/kg, iv. Type of data set: ADME, organism-based, Canis lupus familiaris. The conditions noted are these: in vivo. In outline:
as §2

Data set [14] in a line: Oral bioavailability in Beagle dog at 5 mg/kg. Type of data set: ADME, organism-based, Canis lupus familiaris. Conditions: in vivo. In outline:
as §2

Data set [15] is described as follows: Efflux ratio of permeability in human Caco2 cells. The format is ADME, cell-based. Conditions: Caco-2. Background: Caco-2 cells form a polarised layer with tight junctions and transporters.
In data set [16] the test system is MC-38. The experiment in a line: Antitumour activity against mouse MC38 cells allografted in C57Bl/6 mouse assessed as reduction in tumour growth at 3.75 to 15 mg/kg, po qd for 28 days cotreated with anti-PD1 at 10 mg/kg, ip every 4 days for 3 doses by digital caliper analysis. The format is functional, organism-based. The gist of the method: (§3)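 C57/BL6 mice received 0.1 mL of MC38 cells (1 × 10^7 cells/mL) subcutaneously in the right flank. Mice were randomized at about 100 mm3, typically day 5. Oral dosing was once daily for 28 days at 3.75, 7.5 or 15 mg/kg. Anti-PD-1 was given at 10 mg/kg IP every 4 days for three doses. Isotype IgG1 MOPC-21 served as control on the same schedule.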

For a further data set, the system named is 4T1. The data set is described as follows: Inhibition of metastasis in mouse 4T1 cells allografted in Balb/C mouse at 3.75 to 7.5 mg/kg, po qd for 28 days cotreated with anti-PD1 at 10 mg/kg, ip every 4 days for 3 doses by India ink/Fekete's solution based staining. The format is functional, organism-based.
Data set [17] can be described thus: Cardiovascular toxicity in dog at 5 mg/kg, po dosed every 3 days on and 4 days off treatment regime for 1 month. Type of data set: organism-based, Canis lupus familiaris. Conditions: in vivo.
The next data set concerns the target Cytochrome P450 2D6 (Homo sapiens, UniProt P10635). The experiment in a line: Induction of recombinant CYP2D6 (unknown origin) up to 24 microM. Type of data set: ADME. The conditions noted are these: recombinant enzyme.
For data set [18], the system named is MC-38. The data set is described as follows: Antitumour activity against mouse MC38 cells allografted in C57Bl/6 mouse assessed as reduction in tumour growth at 3.75 to 15 mg/kg, po qd for 28 days cotreated with anti-PD1 at 10 mg/kg, ip every 4 days for 3 doses measured for ten doubling times after cessation of treatment by digital caliper analysis. The format is functional, organism-based. In outline:
as §3

Data set [19] concerns MC-38. The data set is described as follows: Antitumour activity against mouse MC38 cells allografted in C57Bl/6 mouse assessed as reduction in tumour growth at 3.75 mg/kg, po dosed every 3 days on and 4 days off treatment regime and cotreated with anti-PD1 at 10 mg/kg, ip every 4 days for 3 doses measured for ten doubling times after cessation of treatment by digital caliper analysis. Type of data set: functional, organism-based. In outline: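 MC38 cells (0.1 mL at 1 × 10^7 cells/mL) were implanted subcutaneously in the right flank of C57/BL6 mice. Randomization was at about 100 mm3, typically day 5. Oral dosing ran 3 days on, 4 days off, over 28 days. Anti-PD-1 was given at 10 mg/kg IP every 4 days for three doses, with isotype MOPC-21 IgG1 as control on the same schedule.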

Data set [20] deals with T1, TGF-beta receptor type-1 (Homo sapiens, UniProt P36897).
T1 sequence (P36897 whole entry): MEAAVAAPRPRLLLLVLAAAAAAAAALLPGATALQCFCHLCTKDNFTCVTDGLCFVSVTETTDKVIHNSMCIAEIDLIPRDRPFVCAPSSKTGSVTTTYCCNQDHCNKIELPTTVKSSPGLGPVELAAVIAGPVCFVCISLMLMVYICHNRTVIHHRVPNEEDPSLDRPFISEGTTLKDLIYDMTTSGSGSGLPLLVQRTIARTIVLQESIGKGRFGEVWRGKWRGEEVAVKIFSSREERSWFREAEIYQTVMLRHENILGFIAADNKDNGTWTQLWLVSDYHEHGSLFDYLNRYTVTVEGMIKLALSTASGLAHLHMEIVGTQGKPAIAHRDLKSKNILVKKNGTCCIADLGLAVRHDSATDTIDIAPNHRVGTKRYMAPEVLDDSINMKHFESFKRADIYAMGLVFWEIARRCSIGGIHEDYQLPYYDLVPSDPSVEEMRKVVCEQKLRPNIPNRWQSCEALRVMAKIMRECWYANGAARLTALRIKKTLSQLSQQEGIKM
The data set is described as follows: Inhibition of TGFBR1 in human biochemical assay assessed as apparent inhibition constant. Conditions: read-out: Ki(app).

In data set [21] the target is T2, TGF-beta receptor type-1 (Mus musculus, UniProt Q64729).
T2 sequence (Q64729 whole entry): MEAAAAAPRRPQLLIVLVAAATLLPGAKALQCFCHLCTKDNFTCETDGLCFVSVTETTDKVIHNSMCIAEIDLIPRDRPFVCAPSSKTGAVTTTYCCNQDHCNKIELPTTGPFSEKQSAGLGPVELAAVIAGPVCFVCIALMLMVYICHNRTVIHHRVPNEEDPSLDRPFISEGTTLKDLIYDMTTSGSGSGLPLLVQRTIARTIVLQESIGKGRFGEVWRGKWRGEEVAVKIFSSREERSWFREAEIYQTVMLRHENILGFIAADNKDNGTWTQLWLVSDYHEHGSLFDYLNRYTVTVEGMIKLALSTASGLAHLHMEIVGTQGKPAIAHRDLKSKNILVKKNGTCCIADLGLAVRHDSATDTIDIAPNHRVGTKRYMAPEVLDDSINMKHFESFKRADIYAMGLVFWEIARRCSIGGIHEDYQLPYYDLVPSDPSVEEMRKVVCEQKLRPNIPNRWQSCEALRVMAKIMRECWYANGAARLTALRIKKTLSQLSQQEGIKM
The experiment in a line: Inhibition of TGFBR1 in mouse biochemical assay assessed as apparent inhibition constant. Conditions: read-out: Ki(app).

Chain of Cytochrome P450 2D6 (P10635 whole entry): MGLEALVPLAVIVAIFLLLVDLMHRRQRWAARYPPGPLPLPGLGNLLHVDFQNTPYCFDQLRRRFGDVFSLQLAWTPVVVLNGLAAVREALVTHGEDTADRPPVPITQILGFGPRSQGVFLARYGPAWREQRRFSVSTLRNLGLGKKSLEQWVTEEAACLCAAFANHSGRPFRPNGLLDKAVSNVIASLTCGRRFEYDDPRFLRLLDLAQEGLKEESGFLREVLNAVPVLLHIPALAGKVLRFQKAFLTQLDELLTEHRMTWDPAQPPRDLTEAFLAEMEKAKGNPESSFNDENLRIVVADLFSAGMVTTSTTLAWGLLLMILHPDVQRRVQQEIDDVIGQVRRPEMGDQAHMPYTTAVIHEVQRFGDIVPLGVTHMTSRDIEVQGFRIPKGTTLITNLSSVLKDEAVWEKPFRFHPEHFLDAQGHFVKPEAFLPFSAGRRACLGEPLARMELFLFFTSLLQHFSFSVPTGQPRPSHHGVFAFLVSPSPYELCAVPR

In the case of `N#Cc1cnc2ccc(-c3c(-c4ccc(F)c(Cl)c4)ncn3CCO)nn12`, the results for the fraction unbound in data set [1] and in [2] were 0.1 and 0.12, respectively. The half-life in data set [3] was 0.833 h; in [4], above 2 h; in data set [5], 0.9 h; in data set [12], 5 h. This compound also returned a peak concentration (Cmax) in [6] of 12.7 µM. The AUC in data set [7] came out at 39.6 µM·h; in data set [8], 90.8 µM·h; in [10] it was 7 µM·h; in data set [11] it was 35 µM·h. Besides, the mean residence time (MRT) in [9] is 7.2 h; in data set [13] it was 3.1 h. This compound also showed a bioavailability in [14] of 93%. Moreover, the efflux ratio in [15] came out at 2.5. For the same compound, the inhibition result in the data set with MC-38 [16], with 4T1, with MC-38 [18] and in the data set with MC-38 [19] was “Active” each time. For the same compound, the Activity result in data set [17] is given as “Non-Toxic”; at Cytochrome P450 2D6, “Not Active”. For the same compound, the Ki was 0.8 nM at TGF-beta receptor type-1 [20] and 1.4 nM at TGF-beta receptor type-1 [21].

By fraction unbound is commonly meant the share of the substance not bound to proteins or other matrix. In general, half-life refers to the time in which the quantity being followed falls by half. What is called Cmax is the peak of the concentration-time curve. One may read the AUC as concentration integrated over time. By MRT is commonly meant a mean duration of stay, worked out from the concentration-time curve. The bioavailability is the share of a dose that reaches the circulation, judged against a reference dose that is usually intravenous. Higher therefore signals much systemic uptake. In general, efflux ratio refers to a quotient of directional permeabilities that is used to spot active efflux.
